Type in all cases: nucleic-acid assay
The subject of experiment [1] is CAG repeat expansion. The experiment can be described thus: Binding affinity to CAG (5-GCAGCAGCUUCGGCAGCAGC-3) repeat RNA (unknown origin) by spectrophotometric analysis. The essentials: (§1)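 The compound was titrated with RNA, and electronic absorption spectra were recorded on a two-beam UV-vis spectrophotometer. Binding constants were calculated from the spectrophotometric titration data.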

Another experiment relates to r(CUG) repeat expansion. The experiment can be described thus: Binding affinity to CUG (5-GGUCGCUGCUGCACGAAAGUGCUGCUGCGACC-3) RNA (unknown origin) assessed as change in fluorescence intensity.
Another experiment concerns TAR RNA. The experiment can be described thus: Binding affinity to HIV-1 TAR (5-GGCAGAUCUGAGCCUGGGAGCUCUCUGCC-3) RNA assessed as change in fluorescence intensity. Particulars: Human immunodeficiency virus 1.
For experiment [2], the system named is CAG repeat expansion. The experiment can be described thus: Binding affinity to HTT exon 1 (CAG)51 repeat RNA (unknown origin) assessed as reduction in human MID1 binding to HTT exon 1 (CAG)51 repeat RNA at 100 uM by Western blot analysis. The essentials:
(§2)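 Biotinylated RNA was folded in 10 mM Tris pH 7, 100 mM KCl, 10 mM MgCl₂ (72 °C for 10 min, then cooled to room temperature). 80 pmol of RNA was loaded onto streptavidin-agarose beads in buffer D for 30 min at room temperature. HEK293T protein extract was bound overnight at 4 °C. After washes, bound proteins were eluted at 95 °C for 10 min, and MID1 was detected by anti-MID1 western blot.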
A general note: A western blot detects proteins with antibodies after separation by electrophoresis.

Experiment [3] relates to Rev responsive element (RRE) RNA. The experiment can be described thus: Binding affinity to HIV-1 RRE-IIB (5-GGUCUGGGCGCAGCGCAAGCUGACGGUACAGGCC-3) RNA assessed as change in fluorescence intensity. The following applies: Human immunodeficiency virus 1.
Experiment [4] concerns CAG repeat expansion. Briefly: Binding affinity to HTT exon 1 (CAG)51 repeat RNA (unknown origin) assessed as reduction in human MID1 binding to HTT exon 1 (CAG)51 repeat RNA by Western blot analysis. The following applies: dose 1-100 µM. The essentials: as §2
For experiment [5], the system named is CAG repeat expansion. Briefly: Binding affinity to CAG (5-GCAGCAGCUUCGGCAGCAGC-3) repeat RNA (unknown origin) assessed as binding constant. The essentials: as §1
Experiment [6] concerns CAG repeat expansion. The experiment can be described thus: Binding affinity to CAG (5-GCAGCAGCUUCGGCAGCAGC-3) repeat RNA (unknown origin) assessed as hypochromic red shift by spectrophotometric analysis. The essentials: as §1

Calls of active or inactive are those of the source. The calls are words filed in the database; no cut-off is given here.

Take `O=C1/C(=C/c2c3ccccc3cc3ccccc23)Oc2ccccc21`: the result in the experiment with CAG repeat expansion [1], in the experiment on r(CUG) repeat expansion and in the experiment with CAG repeat expansion [2] was inactive. For the same compound, the outcome (in the experiment on TAR RNA; in experiment [3]) was Active.

As for `CN(C)CCOc1ccc(/C=C2\Oc3cc(OCCN(C)C)ccc3C2=O)cc1`, the Activity result in the experiment with CAG repeat expansion [4] was “Dose-dependent-effect”; in the experiment on r(CUG) repeat expansion it was “No effect”; in the experiment on TAR RNA, “No effect”; in experiment [3], “No effect”. Besides, the K in the experiment with CAG repeat expansion [5] is 1.4 10^5/M. The outcome in the experiment on CAG repeat expansion [2] and with CAG repeat expansion [6] was Active.

These data come from ChEMBL document CHEMBL6083224, “A novel aurone RNA CAG binder inhibits the huntingtin RNA-protein interaction” (RSC Med Chem, 2024).
